Activity and inhibition data for 1 molecule are collected here from ChEMBL document CHEMBL4002604, “Evaluation of biological properties of 3,3',4,4'-benzophenonetetracarboxylic dianhydride derivatives and their ability to inhibit hexokinase activity” (2017).

Active and inactive are the calls of the source. The calls are words filed in the database; no cut-off is given here.

For test [1], the system named is P19. As to the kind of experiment: Cytotoxicity against undifferentiated mouse P19 cells assessed as metabolic activity at 1 to 100 uM after 72 hrs by resazurin assay relative to control. In kind it is functional. A digest of the protocol: (§1)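 Metabolic activity by resazurin reduction in undifferentiated (P19SCs) or differentiated (P19dCs) P19 cells. Exposure to 1, 10 or 100 µM for 24, 48 or 72 h. Read-out relative to untreated control. Significance vs control at p<0.05.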

For test [2], the system named is P19. As to the kind of experiment: Cytotoxicity against differentiated mouse P19 cells assessed as metabolic activity at 1 to 100 uM after 72 hrs by resazurin assay relative to control. In kind it is functional. A digest of the protocol:
as §1

In test [3] the test system is P19. Nature of the test: Cytotoxicity against differentiated mouse P19 cells assessed as metabolic activity at 1 to 100 uM after 24 hrs by resazurin assay relative to control. It counts as functional. A digest of the protocol:
as §1
On the technique in general: The colour change of resazurin is a common sign of viable cells or microbes.

In test [4] the test system is P19. As to the kind of experiment: Cytotoxicity against undifferentiated mouse P19 cells assessed as metabolic activity at 1 to 100 uM after 24 hrs by resazurin assay relative to control. In kind it is functional. A digest of the protocol:
as §1

Test [5] concerns P19. As to the kind of experiment: Cytotoxicity against differentiated mouse P19 cells assessed as cell mass at 1 to 100 uM after 72 hrs by SRB assay relative to control. In kind it is functional. The gist of the method:
(§2)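 Cell mass by SRB assay in P19 cells (CRL-1825), either undifferentiated (P19SCs) or differentiated (P19dCs). Cells exposed to 1, 10 or 100 µM for 24, 48 or 72 h. Values expressed relative to untreated control. Means ± SD from at least 4 independent measurements, 6 repeats each. Significance vs control at p<0.05.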
(In general: In SRB staining, fixed cells bind dye roughly in proportion to their protein.)

In test [6] the target is T1, Hexokinase-2 (Mus musculus) (UniProt O08528).
T1 sequence (whole entry): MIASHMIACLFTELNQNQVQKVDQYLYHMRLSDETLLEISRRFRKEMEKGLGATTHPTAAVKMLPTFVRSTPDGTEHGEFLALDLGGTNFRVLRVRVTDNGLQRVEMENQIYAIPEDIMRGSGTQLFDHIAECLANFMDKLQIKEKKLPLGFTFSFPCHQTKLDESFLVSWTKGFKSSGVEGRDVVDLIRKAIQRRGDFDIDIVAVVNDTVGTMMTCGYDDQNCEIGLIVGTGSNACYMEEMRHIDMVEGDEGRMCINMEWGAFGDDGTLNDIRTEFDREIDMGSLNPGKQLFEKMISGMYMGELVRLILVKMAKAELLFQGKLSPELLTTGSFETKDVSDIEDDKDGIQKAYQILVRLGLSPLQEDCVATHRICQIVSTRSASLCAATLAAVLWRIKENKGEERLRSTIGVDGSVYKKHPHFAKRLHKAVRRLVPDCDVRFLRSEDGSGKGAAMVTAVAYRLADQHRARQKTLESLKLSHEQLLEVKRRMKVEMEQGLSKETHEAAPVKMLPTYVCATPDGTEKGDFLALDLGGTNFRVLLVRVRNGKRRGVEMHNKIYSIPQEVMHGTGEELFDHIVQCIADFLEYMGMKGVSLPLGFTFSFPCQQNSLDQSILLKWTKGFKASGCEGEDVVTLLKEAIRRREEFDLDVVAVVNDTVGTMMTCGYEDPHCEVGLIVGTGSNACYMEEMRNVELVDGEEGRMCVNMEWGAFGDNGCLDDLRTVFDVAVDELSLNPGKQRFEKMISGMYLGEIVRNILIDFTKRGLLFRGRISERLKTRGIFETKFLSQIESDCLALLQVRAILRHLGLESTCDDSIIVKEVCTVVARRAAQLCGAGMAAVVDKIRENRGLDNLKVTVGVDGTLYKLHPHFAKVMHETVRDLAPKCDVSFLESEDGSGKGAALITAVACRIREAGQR
Nature of the test: Inhibition of HK2 isolated from mouse undifferentiated P19 cell lysates at […] using [U-14C]-labeled glucose as substrate in presence of ATP and NADP by G6PD enzyme coupled spectrophotometric assay. A digest of the protocol: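 Hexokinase activity measured in supernatant of freshly prepared, centrifuged lysates of undifferentiated P19 cells. Buffer was 100 mM Tris-HCl pH 8.0 with 0.5 mM EDTA, 10 mM MgCl2, 2 mM glucose, 0.1 mM NADP and 0.1 U/ml G6PD. After 10 min preincubation at 37°C, 10 mM ATP was added to start the reaction. NADPH formation was followed at 340 nm. Four independent experiments, ≥4 repeats each.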

In test [7] the test system is P19. Nature of the test: Cytotoxicity against differentiated mouse P19 cells assessed as metabolic activity at 1 to 100 uM after 48 hrs by resazurin assay relative to control. It counts as functional. The gist of the method: as §1
The test system of test [8] is P19. As to the kind of experiment: Cytotoxicity against differentiated mouse P19 cells assessed as cell mass at 1 to 100 uM after 24 hrs by SRB assay relative to control. It counts as functional. The gist of the method:
as §2

Test [9] relates to P19. Nature of the test: Cytotoxicity against undifferentiated mouse P19 cells assessed as metabolic activity at 1 to 100 uM after 48 hrs by resazurin assay relative to control. In kind it is functional. The gist of the method: as §1
Test [10] concerns P19. As to the kind of experiment: Cytotoxicity against differentiated mouse P19 cells assessed as cell mass at 1 to 100 uM after 48 hrs by SRB assay relative to control. It counts as functional. A digest of the protocol:
as §2

Test [11] deals with P19. Nature of the test: Cytotoxicity against undifferentiated mouse P19 cells assessed as cell mass at 1 to 100 uM after 24 hrs by SRB assay relative to control. In kind it is functional. A digest of the protocol:
as §2

Test [12] concerns P19. As to the kind of experiment: Cytotoxicity against undifferentiated mouse P19 cells assessed as cell mass at 1 to 100 uM after 48 hrs by SRB assay relative to control. It counts as functional. A digest of the protocol:
as §2

Test [13] relates to P19. Nature of the test: Cytotoxicity against undifferentiated mouse P19 cells assessed as cell mass at 1 to 100 uM after 72 hrs by SRB assay relative to control. In kind it is functional. A digest of the protocol:
as §2

Regarding `OC[C@H]1OC(O)C[C@@H](O)[C@@H]1O` (stereo partly drawn), the Activity worked out at 101.3% in the test with P19 [1]; 94.4% with P19 [2]; 90.5% in the test on P19 [3]; 100.1% in the test with P19 [4]; 97.4% with P19 [5]; 101.7% in the test on P19 [7]. The Activity in the test with P19 [8] was determined as 90.5%; in the test on P19 [9] it was 91.2%; with P19 [10] it was 93.6%; with P19 [11] it was 120.4%; in the test with P19 [12], 99.6%; in the test with P19 [13] it was 103.8%. In addition, in test [6], the inhibition result is “Active”.
